Laboratory results taken from ChEMBL document CHEMBL4680100, “Revisiting the SAR of the Antischistosomal Aryl Hydantoin (Ro 13-3978)” (J Med Chem, 2016).
In brackets after ≈: the same amount, converted by molar mass.

How the values were obtained:
Androgen receptor = molecular target: T1, Androgen receptor (Homo sapiens, UniProt P10275)
T1 sequence (P10275 whole entry): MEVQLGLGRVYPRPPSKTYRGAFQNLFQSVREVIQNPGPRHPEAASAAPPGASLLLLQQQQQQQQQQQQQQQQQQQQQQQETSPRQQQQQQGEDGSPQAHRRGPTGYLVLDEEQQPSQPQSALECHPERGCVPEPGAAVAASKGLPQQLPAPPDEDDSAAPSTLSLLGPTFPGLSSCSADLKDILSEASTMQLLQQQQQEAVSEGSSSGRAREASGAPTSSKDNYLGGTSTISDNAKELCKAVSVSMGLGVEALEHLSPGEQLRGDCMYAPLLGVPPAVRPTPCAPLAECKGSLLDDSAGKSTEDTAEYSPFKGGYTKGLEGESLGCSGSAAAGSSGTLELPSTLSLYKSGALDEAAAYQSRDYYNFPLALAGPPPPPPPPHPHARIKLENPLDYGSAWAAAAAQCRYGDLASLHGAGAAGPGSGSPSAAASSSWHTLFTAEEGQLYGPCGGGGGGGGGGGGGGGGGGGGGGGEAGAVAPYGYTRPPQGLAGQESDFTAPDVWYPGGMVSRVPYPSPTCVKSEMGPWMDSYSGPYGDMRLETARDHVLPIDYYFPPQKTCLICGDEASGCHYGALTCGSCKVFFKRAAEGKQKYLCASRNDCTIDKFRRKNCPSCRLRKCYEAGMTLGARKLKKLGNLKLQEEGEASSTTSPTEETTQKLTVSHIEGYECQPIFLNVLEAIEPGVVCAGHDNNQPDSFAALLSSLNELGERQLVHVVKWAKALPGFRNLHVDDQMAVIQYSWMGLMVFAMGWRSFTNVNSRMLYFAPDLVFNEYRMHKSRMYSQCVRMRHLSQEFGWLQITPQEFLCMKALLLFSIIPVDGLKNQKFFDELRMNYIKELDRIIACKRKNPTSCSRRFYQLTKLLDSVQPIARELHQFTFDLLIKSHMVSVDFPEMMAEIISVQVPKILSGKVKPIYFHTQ

[1] = Octanol/water partition coefficient, logD of the compound at pH 7.4 by HPLC analysis
Schistosoma mansoni = experiment: Antischistosomal activity against Schistosoma mansoni infected in NMRI mouse assessed as reduction in total worm burden at 100 mg/kg, po administered as single dose starting on day 49 post-infection and measured at 28 days post treatment relative to control; assay type: functional; parameters: scale not given: the % may be the effect or the level left; conditions: time 28 day
In short: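 S. mansoni-infected NMRI mice treated on day 49 post-infection with a single oral dose, dissolved or suspended in 7% v/v Tween 80, 3% v/v ethanol (10 mL/kg), five mice per group. Sacrificed and dissected 28 d post-treatment; worms counted to give total worm burden reduction versus untreated controls. Kruskal–Wallis test on medians, treatment versus control.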

Albumin = Albumin (Homo sapiens, UniProt P02768); experiment: Protein binding in immobilized human serum albumin by HPLC analysis; assay type: ADME; conditions: isolated protein
Sequence of Albumin (P02768 whole entry): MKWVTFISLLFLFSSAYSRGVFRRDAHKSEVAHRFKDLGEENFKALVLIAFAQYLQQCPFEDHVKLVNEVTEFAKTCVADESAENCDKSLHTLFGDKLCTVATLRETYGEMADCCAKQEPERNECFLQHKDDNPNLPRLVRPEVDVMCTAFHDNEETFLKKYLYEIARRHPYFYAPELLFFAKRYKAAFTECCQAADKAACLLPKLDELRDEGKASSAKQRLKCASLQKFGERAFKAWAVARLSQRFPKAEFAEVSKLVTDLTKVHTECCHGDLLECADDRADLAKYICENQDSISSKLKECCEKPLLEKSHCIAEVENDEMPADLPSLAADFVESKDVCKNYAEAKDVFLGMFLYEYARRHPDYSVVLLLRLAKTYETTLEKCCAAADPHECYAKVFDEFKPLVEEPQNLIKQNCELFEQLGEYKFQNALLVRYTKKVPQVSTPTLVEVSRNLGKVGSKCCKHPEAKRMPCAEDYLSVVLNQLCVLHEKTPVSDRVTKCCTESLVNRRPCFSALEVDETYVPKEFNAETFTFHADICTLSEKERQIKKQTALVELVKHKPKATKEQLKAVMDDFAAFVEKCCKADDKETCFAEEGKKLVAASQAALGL
In short: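 Binding estimated from gradient HPLC retention on a human albumin column, correlated against standard compounds of known protein binding.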

L6 = experiment: Cytotoxicity against rat L6 cells assessed as reduction in cell viability at up to 30 uM; assay type: cell-based
[2] = Intrinsic clearance in human liver microsome in presence of NADPH-regenerating system incubated over 60 mins by LC-MS analysis; conditions: microsomes, 1 h
[3] = Intrinsic clearance in mouse liver microsome in presence of NADPH-regenerating system incubated over 60 mins by LC-MS analysis; conditions: microsomes, 1 h
[4] = Tmax in male Swiss mouse at 100 mg/kg, po administered via gavage measured upto 48 hrs postdose by LC-MS analysis; assay type: ADME, organism-based; conditions: in vivo
In short: (§1)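 Nonfasted male Swiss outbred mice (25–33 g, 7 per compound, fed ad libitum) were gavaged once at 10 mL/kg. Vehicle was 7% v/v Tween 80, 3% v/v ethanol in water, dosed within 1 h of preparation. Blood was drawn 0.25–48 h postdose (n = 2 per time point) into heparin with stabilizer, and plasma was quantified by LCMS. Noncompartmental analysis.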

[5] = Kinetic solubility of the compound in 0.01 M HCl at pH 2 by nephelometry; assay type: physicochemical; conditions: read-out: Kinetic_solubility
[6] = Kinetic solubility of compound at pH 6.5 phosphate buffer by nephelometry; assay type: physicochemical; conditions: read-out: Kinetic_solubility
[7] = Cmax in male Swiss mouse at 100 mg/kg, po administered via gavage measured upto 48 hrs postdose by LC-MS analysis; assay type: ADME, organism-based; parameters: route oral, dose 100 mg/kg, time <=48; conditions: in vivo
In short: as §1

[8] = AUC (0 to last) in male Swiss mouse at 100 mg/kg, po administered via gavage measured upto 48 hrs postdose by LC-MS analysis; assay type: ADME, organism-based; parameters: route oral, dose 100 mg/kg, time <=48; conditions: in vivo

Compound | IC50 (Androgen receptor) [µM] | logD [1] | Activity (Schistosoma mansoni) [%] | PPB (Albumin) [%] | Activity (L6) | CLH [2] [µL/min/mg] | CLH [3] [µL/min/mg] | Tmax [4] [h] | solubility kinetic [5] [µg/mL] | solubility kinetic [6] [µg/mL] | Cmax [7] [µM] | AUClast [8] [µM·h]
CN1C(=O)N(c2ccc(F)c(C(F)(F)F)c2)C(=O)C1(C)C | 1.3 | 3.2 | 93 | 40.9 | Non-Toxic | 16 | 65 | 1 | 50 (≈ 164 µM) | 50 (≈ 164 µM) |  | 
CN(C)C(=O)c1cc(N2C(=O)NC(C)(C)C2=O)ccc1F | 9.1 | 0.9 | 30 | 5.9 | Non-Toxic | < 7 | < 7 | 1 | > 100 | > 100 | 488 | 1360
CC1(C)C(=O)NC(=O)N1c1ccc(F)c(C(F)(F)F)c1 | 2.8 | 2.5 | 0 | 67.1 | Non-Toxic | < 7 | < 7 |  | 25 (≈ 86.1 µM) | 25 (≈ 86.1 µM) |  | 
CCN1C(=O)N(c2ccc(F)c(C(F)(F)F)c2)C(=O)C1(C)C | 0.14 | 3.5 | 98 | 49.3 | Non-Toxic | 30 | 32 | 1 | 50 (≈ 157 µM) | 25 (≈ 78.5 µM) | 11.1 | 103
CC1(C)NC(=O)N(c2ccc(F)c(C(F)F)c2)C1=O | ≥ 10 | 2.2 | 94 | 20.4 | Non-Toxic | < 7 | < 7 | 3 | > 100 | > 100 | 112 | 3190
CC1(C)NC(=O)N(c2cnccn2)C1=O | > 10 | 0.3 | 42 | 5.8 | Non-Toxic | < 7 | < 7 |  | > 100 | > 100 |  | 
Cc1ccc(N2C(=O)NC(C)(C)C2=O)cc1C(F)(F)F | > 10 | 2.8 | 4.8 | 64.8 | Non-Toxic | < 7 | 16 |  | > 100 | > 100 |  | 
CC1(C)NC(=O)N(Cc2ccc(F)c(C(F)(F)F)c2)C1=O | 4.2 | 2.9 | 56 | 82.1 | Non-Toxic | 17 | 11 |  | 50 (≈ 164 µM) | > 100 |  | 
O=C1NC2(CCCCC2)C(=O)N1c1ccc(F)c(C(F)(F)F)c1 | 4.2 | 3.5 | 42 | 74.9 | Non-Toxic | 25 | 122 |  | 3.1 (≈ 9.39 µM) | 3.1 (≈ 9.39 µM) |  | 
CC1(C)OC(=O)N(c2ccc(F)c(C(F)(F)F)c2)C1=O | 2.1 | 3.7 | 11 | 58.1 | Non-Toxic | 12 | 12 |  | 3.1 (≈ 10.6 µM) | 3.1 (≈ 10.6 µM) |  | 
CC1(C)NC(=O)N(c2ccnc(C(F)(F)F)c2)C1=O | 4.5 | 1.9 | 100 | 22.7 | Non-Toxic | < 7 | < 7 | 7 | > 100 | > 100 | 155 | 6480
CC1(C)C(=O)N(c2ccc(F)c(C(F)(F)F)c2)C(=O)N1S(C)(=O)=O | 6.3 | 3.8 | 19 | 66 | Non-Toxic | < 7 | < 7 |  | 1.6 (≈ 4.34 µM) | 1.6 (≈ 4.34 µM) |  | 
CC1(C)NC(=O)C(c2ccc(F)c(C(F)(F)F)c2)C1=O (stereo not drawn) | > 10 | 0.5 | 0 | 93.3 | Non-Toxic | < 7 | < 7 |  | 25 (≈ 86.4 µM) | > 100 |  | 
CC1(C)C(=O)N(c2ccc(F)c(C(F)(F)F)c2)C(=O)N1S(=O)(=O)c1ccccc1 | 4.3 | 4.6 | 44 | 96.1 | Non-Toxic | 210 | 160 |  | < 1.6 | < 1.6 |  | 
CC1(C)NC(=O)N(c2ccc(Cl)c(C(F)(F)F)c2)C1=O | 1.3 | 3 | 75 | 79.6 | Non-Toxic | < 7 | < 7 |  | > 100 | > 100 |  | 
